Screening results as filed in PubChem.
bIAP activator = intestinal alkaline phosphatase (bovine) activation; purified bovine IAP, CDP-star luminescence, 30 min; hits give high values; fold of DMSO-control signal, blank-subtracted; activation factor at 20 µM; hit rate 0.17% among 200,000; AID 1016;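 active = activation factor of 2 or more at 20 µM, a signal rise over negative controls twice the positive control's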
mIAP inh = blocks mouse intestinal alkaline phosphatase | purified mouse IAP, CDP-Star luminescence, 30 min | inhibition, % at 10 µM | hit rate 0.2% among 330,000 | AID 2806;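 active = inhibition of at least 40% at 10 µM in the primary screen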;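 also: plate controls were DMSO with enzyme for no effect and no enzyme wells for full effect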
bIAP inh = intestinal alkaline phosphatase (bovine) inhibition; purified bovine IAP, CDP-star luminescence, 30 min; inhibition, % at 20 µM; 190,000 tested, under 10 active; AID 1019;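 active = over 50% inhibition of intestinal alkaline phosphatase at 20 µM in the single-dose screen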
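Incubation: 30 min reaction at room temperature / Material: purified bovine intestinal alkaline phosphatase (IAP) enzyme / Input: enzyme at 1/65,000,000 dilution / Dosing: 20 µM single dose / Signal: CDP-star luminescence signal / Reagent: CDP-star chemiluminescent phosphatase substrate, 30 µM final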
hIAP act = human IAP activation; AID 2524; purified human IAP, CDP-Star luminescence, 30 min; hits give high values; 1 = vehicle-only enzyme, 0 = enzyme-free background; activation factor at 10 µM; hit rate 0.16% among 330,000; P09923;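 active = activation factor of the enzyme at least 2-fold when tested at 20 µM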
Target sequence (P09923 whole entry, looked up): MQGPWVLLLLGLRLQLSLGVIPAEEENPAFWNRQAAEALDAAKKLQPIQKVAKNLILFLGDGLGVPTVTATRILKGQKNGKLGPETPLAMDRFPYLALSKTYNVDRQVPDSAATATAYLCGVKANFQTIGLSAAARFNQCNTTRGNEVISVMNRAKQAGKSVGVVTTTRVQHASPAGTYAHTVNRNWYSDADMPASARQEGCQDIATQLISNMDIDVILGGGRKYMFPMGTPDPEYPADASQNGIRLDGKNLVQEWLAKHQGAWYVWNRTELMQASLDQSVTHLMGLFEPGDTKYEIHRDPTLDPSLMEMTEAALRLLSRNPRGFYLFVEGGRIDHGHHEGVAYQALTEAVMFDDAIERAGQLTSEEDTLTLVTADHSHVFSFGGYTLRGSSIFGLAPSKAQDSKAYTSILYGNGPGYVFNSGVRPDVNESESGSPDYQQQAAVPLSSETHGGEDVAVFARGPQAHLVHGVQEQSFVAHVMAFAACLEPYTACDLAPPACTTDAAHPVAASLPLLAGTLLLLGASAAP
hIAP block = blocks human intestinal alkaline phosphatase. purified IAP, CDP-Star luminescence, 30 min. inhibition, % at 10 µM. hit rate 0.12% among 330,000;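 active = inhibition reaching a set limit with compound at 10 µM in the primary screen, cut at about 35% in these data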;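 also: plate controls were DMSO wells with enzyme for no effect and no-enzyme buffer wells for full effect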
mIAP act = increases mouse intestinal alkaline phosphatase activity; AID 2805; hit rate 0.24% among 330,000; muIAP, CDP-Star luminescence, 30 min; hits give high values; 1 = vehicle-only enzyme signal, 0 = enzyme-free wells; activation factor at 10 µM;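 active = activation factor of at least 2 at 20 µM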
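also added = chemiluminescent substrate CDP-Star | test system = mouse IAP enzyme | signal = chemiluminescence readout | compound = DMSO-dissolved test compounds | incubation = 30 min at room temperature | benchmarks = DMSO wells, no-enzyme wells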
* = called active by the depositor; . = not tested or not shown. This is a sample that favours compounds with a hit; in the whole collection about 0.79% have one here.

SMILES	bIAP activator	mIAP inh	bIAP inh	hIAP act	hIAP block	mIAP act
COc1cc(CNC2CCCCCC2)cc(OC)c1	0.8	-5.5	15.1	0.946	5.4	1.05
CCC(C)(C)NC(=O)C(c1cccs1)N(C(=O)c1ccn[nH]1)c1cccc(OC)c1 (configuration not stated)	2.1*	-3.5	-105.8	0.936	6.4	1.03
c1ccc(N2N=C(c3cccs3)CC2c2ccco2)cc1 (configuration not stated)	1.1	-108.2	-13.6	0.82	18.0	2.08*
COc1ccc(CCNC(=O)c2cc(-c3ccccc3)c(N3CCOCC3)s2)cc1OC	.	-115.2	.	1.43	-43.3	2.15*
CC(OC(=O)Cn1[nH]c(=O)c2ccccc2c1=O)C(=O)Nc1ccccc1[N+](=O)[O-] (configuration not stated)	.	4.8	.	0.995	0.5	0.952
Cc1cc(/C=N/n2cnnc2)c(C)n1-c1ccc(OCc2ccc(Cl)cc2Cl)cc1	2.5*	-17.8	-147.7	1.23	-22.7	1.18
COc1cc(NC(=O)c2cc(-c3ccccc3Cl)on2)cc(OC)c1OC	.	3.6	.	0.889	11.1	0.964
CC1=C(C#N)C(=O)N(C2CCS(=O)(=O)C2)C(=O)/C1=C\c1ccco1 (configuration not stated)	.	46.8*	.	1.08	-8.3	0.532
CCn1ncc(/C=N\NC(=O)c2ccc3c(c2)c(C)c(C)n3Cc2ccccc2)c1C	4.5*	-240.3	-347.4	0.897	10.3	3.4*
CC(c1ccccc1)N1CCn2c(nc3cc(NC(=O)NC4CCCCC4)ccc32)C1 (configuration not stated)	2.5*	.	-150.5	.	.	.
CC(=O)CCCCn1cnc2c1c(=O)n(C)c(=O)n2C	1.1	-16.7	-14.3	1.23	-22.5	1.17
COc1cccc(C2(c3cccc(OC)c3)CC2C(=O)Nc2cccc3ccccc23)c1 (configuration not stated)	0.6	-6.2	39.6	1.16	-16.2	1.06
COc1cccc(NC(=O)C2CC2(c2cccc(OC)c2)c2cccc(OC)c2)c1 (configuration not stated)	0.8	-122.8	23.3	0.935	6.5	2.23*
Cc1cccc(C(=O)NNc2ncnc3c2cnn3C)c1	1.5	0.3	-48.4	2.13*	-113.2	0.997
COc1ccc(CNC(=S)Nc2ccc(F)c(Cl)c2)cc1OC	1	-157.3	4.5	1.53	-52.8	2.57*
COc1cc(NC(=O)C2CCC(CNc3c(N4CCC(C)CC4)c(=O)c3=O)CC2)cc(OC)c1 (configuration not stated)	1.3	-23.0	-28.0	0.918	8.2	1.23
O=c1cc(CCl)nc(Cc2c(Cl)cccc2Cl)[nH]1	.	2.3	.	1.15	-15.3	0.977
COc1ccc(S(=O)(=O)N2CCCC(C(=O)Nc3cccc(C(C)=O)c3)C2)cc1 (configuration not stated)	2.5*	0.5	-148.5	1.14	-14.1	0.995
CCc1cccc(NC(=O)CCNS(=O)(=O)c2ccc3[nH]c(=O)oc3c2)c1	.	19.3	.	0.869	13.1	0.807
Cc1ccc(-n2ncc3c(NNC(=O)c4ccco4)ncnc32)c(C)c1	1.5	-1.9	-45.6	2.98*	-197.5	1.02
O=C(NC1CCN(Cc2ccc(Cl)cc2)CC1)c1cn(-c2ccccc2)nc1-c1cccnc1	.	-126.9	.	0.973	2.7	2.27*
Cc1cc(Nc2ccccc2)cc(=O)n1C	.	-15.5	.	1.1	-9.6	1.16
CCOC(=O)c1ccc(NC(=O)c2nc[nH]c2C(=O)NCCCCNC(=O)c2[nH]cnc2C(=O)Nc2ccc(C(=O)OCC)cc2)cc1	.	-10.1	.	1.67	-67.2	1.1
C[C@H](CO)N1C[C@H](C)[C@@H](CN(C)C(=O)NC2CCCCC2)Oc2ccc(NC(=O)Nc3ccc(C(F)(F)F)cc3)cc2C1=O	.	-130.4	.	1.1	-10.3	2.3*
CCOC(=O)/C(O)=C(\C#N)c1nc2ccccc2[nH]1	1	-0.7	-3.5	0.897	10.3	1.01
SMILES	bIAP activator	mIAP inh	bIAP inh	hIAP act	hIAP block	mIAP act
O=C(O)CCCN1C(=O)/C(=C\c2ccco2)SC1=S	0.9	.	5.6	.	.	.
O=C(NCC1CC1)[C@]1(C(F)(F)F)C[C@H](CCC2CCCCC2)CCCO1	.	4.0	.	1	-0.2	0.96
Cc1ccc(C(=O)N2CCN(c3ccccn3)CC2)cc1Cl	.	1.6	.	1.06	-5.6	0.984
O=C(COc1ccc([N+](=O)[O-])cc1)NNC(=O)Nc1ccccc1F	.	44.3*	.	1.39	-39.4	0.557
CCCCCCCCCCCCCCCCn1cc[n+](CC(C)=O)c1	5.2*	.	-416.8	.	.	.
CC(C)NC(=O)Nc1ccc2c(c1)C(=O)N([C@H](C)CO)C[C@H](C)[C@@H](CN(C)C(=O)Nc1ccc(C(F)(F)F)cc1)O2	.	-131.6	.	1.1	-9.8	2.32*
Cc1ccc(C(=O)C(NC(=O)c2ccco2)Nc2sc3c(c2C(N)=O)CCCC3)cc1 (configuration not stated)	3.6*	11.0	-262.9	1.12	-11.9	0.89
O=C(NCCc1ccccc1)c1cc(-c2ccccc2)c(N2CCOCC2)s1	.	-181.3	.	1.16	-15.9	2.81*
CCCCCCC(=O)N=Nc1c(O)[nH]c2ccc([N+](=O)[O-])cc12	1.2	17.0	-17.0	1.16	-15.7	0.83
CC1CCN(C(C(=O)Nc2ccc3c(c2)OCO3)c2ccccc2)CC1 (configuration not stated)	2.7*	-18.5	-166.8	0.833	16.7	1.19
Cc1csc(NC(=O)Nc2cccc(Cl)c2)n1	2.2*	-18.4	-122.6	1.16	-15.5	1.18
C[C@H](CO)N1C[C@H](C)[C@@H](CN(C)C(=O)Nc2ccc(C(F)(F)F)cc2)Oc2ccc(NC(=O)Nc3ccc4c(c3)OCO4)cc2C1=O	.	-138.5	.	0.929	7.1	2.38*
COCC(C)NS(=O)(=O)c1ccc(C(=O)NC(Cc2ccccc2)c2ccccc2)cc1 (configuration not stated)	.	-106.5	.	1	0.0	2.06*
Cc1cc(C)cc(NC(=O)CCc2nc3sc4c(c3c(=O)[nH]2)CCCC4)c1	.	7.8	.	1.04	-4.3	0.922
Oc1ccccc1/C=N/Nc1cccc2cccnc12	2.7*	18.0	-173.3	0.989	1.1	0.821
O=C(Nc1ccc(Cl)c(Cl)c1)Nc1cc(C(=O)NC2CC2)ccc1Cl	1	-116.1	3.0	1.15	-14.9	2.16*
CC1(C)C(/C=C/C=C/C=C/C=C2\N(CCCCS(=O)(=O)O)c3ccc4ccccc4c3C2(C)C)=[N+](CCCCS(=O)(=O)[O-])c2ccc3ccccc3c21	.	25.4	.	0.94	6.0	0.746
CCCC(=O)Nc1nnc(-c2ccco2)s1	1	8.7	4.5	1.02	-2.2	0.913
O=[N+]([O-])c1ccc(Cl)c2c1C1C=CCC1C(c1ccccn1)N2 (configuration not stated)	0.8	19.4	18.5	0.971	2.9	0.806
O=C(CCC1CCN(C(=O)c2ccccc2Cl)CC1)NCc1ccc(F)cc1	.	1.7	.	0.938	6.2	0.983
